Data published in ChEMBL document CHEMBL1128723, “Orally bioavailable benzisothiazolone inhibitors of human leukocyte elastase” (J Med Chem, 1995).

How the values were obtained:
[1] = molecular target: T1, Neutrophil elastase (Homo sapiens, UniProt P08246); experiment: Potency of inhibition against human leukocyte elastase (HLE) expressed as an apparent binding constant
T1 sequence (P08246 whole entry): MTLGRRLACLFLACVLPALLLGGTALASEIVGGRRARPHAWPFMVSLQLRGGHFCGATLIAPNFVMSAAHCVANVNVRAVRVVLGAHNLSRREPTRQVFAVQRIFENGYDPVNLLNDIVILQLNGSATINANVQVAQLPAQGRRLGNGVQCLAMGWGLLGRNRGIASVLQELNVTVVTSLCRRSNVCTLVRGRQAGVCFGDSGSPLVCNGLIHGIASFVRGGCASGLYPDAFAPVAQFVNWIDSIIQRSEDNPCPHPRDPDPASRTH

[2] = Human tissue stability for the compound was determined by its half life time period in human blood; type: ADME, organism-based
[3] = Oral bioavailability in Beagle dogs at oral dose of 20 mg/kg and an intravenous dose of 5 mg/kg was administered; type: ADME, organism-based, Canis lupus familiaris; settings: dog, in vivo, read-out: BA
In short: (§1)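 Fasted rats, beagle dogs or cynomolgus monkeys were dosed orally at 20 mg/kg (one compound at 10 mg/kg) or iv at 5 mg/kg. Vehicles were mainly 0.05% lactic acid in water (oral) or 5% dextrose/0.05% lactic acid (iv). Blood was drawn at intervals, extracted with toluene/hexane (9:1) containing internal standard, and parent quantified by reverse-phase HPLC.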

[4] = Maximum plasma concentration in Beagle dogs at oral dose of 20 mg/kg and an intravenous dose of 5 mg/kg was administered; type: ADME, organism-based, Canis lupus familiaris; settings: dog; in short: as §1
[5] = Human tissue stability for the compound was determined by its half life time period in human jejunum; type: ADME, organism-based
In short: (§2)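 Jejunum (fresh-frozen animal tissue or unused human transplant tissue) was homogenized in pH 7.2 modified Ringer's buffer, spun at 9000g, and the supernatant kept. Compound was added from DMSO at 100 μM starting concentration and incubated at 37 °C, sampled at intervals. Samples were acetonitrile-quenched and parent measured by RP-HPLC to give the half-life.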

[6] = Compound was tested for plasma concentration in Beagle dogs at oral dose of 20 mg/kg and an intravenous dose of 5 mg/kg was administered; type: ADME, organism-based, Canis lupus familiaris; settings: dog; in short: as §1
[7] = Human tissue stability for the compound was determined by its half life time period in human liver; type: ADME, organism-based
In short: (§3)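 Liver S9 was prepared by homogenizing in 50 mM Na/K phosphate/KCl buffer and spinning at 9000g for 20 min. S9 was used at 8 mg/mL protein with an NADPH-generating system and preincubated 5 min at 37 °C. Compound was added from DMSO at 100 μM starting concentration and incubated at 37 °C. Parent disappearance was followed by RP-HPLC over time to give the half-life.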

[8] = system: Cricetinae gen. sp.; experiment: Effective dose required for the inhibition of human leukocyte elastase in the HLE-induced hamster hemorrhage model.; type: functional, Cricetulus griseus
[9] = system: Cricetinae gen. sp.; experiment: Inhibitory activity was determined against HLE-induced hamster hemorrhage model by intravenous administration at a dose of 1 mg/kg; type: functional, Cricetulus griseus
[10] = Compound was tested for the half life time period in dog jejunum; type: ADME, organism-based, Canis lupus familiaris; in short: as §2
[11] = Compound was tested for half life time period in hamster jejunum; type: ADME, organism-based; settings: cricetinae; in short: as §2
[12] = Compound was tested for the half life time period in monkey jejunum; type: ADME, tissue-based; settings: simiiformes; in short: as §2
[13] = Compound was tested for in vivo bioavailability in rat; type: ADME, organism-based; settings: read-out: Bioavailabiility; in short: as §1
[14] = system: Cricetinae gen. sp.; experiment: Compound was tested for effective dose required for the inhibition of human leukocyte elastase in the HLE-induced hamster hemorrhage model; type: functional, Cricetulus griseus
[15] = Compound was tested for the half life time period in dog blood; type: ADME, organism-based, Canis lupus familiaris
In short: (§4)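 Fresh heparinized blood from rats, hamsters, beagle dogs and cynomolgus monkeys was used within 4 h of collection. Compound was added from DMSO to a starting concentration of 100 μM and incubated at 37 °C with sampling at intervals. Samples were quenched with acetonitrile/TFA and the supernatant assayed by reverse-phase HPLC for loss of parent, giving the half-life. Control incubations were run with each assay.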

[16] = Compound was tested for in vivo bioavailability in hamsters; type: ADME, organism-based; settings: cricetinae, read-out: Bioavailabiility
[17] = Compound was tested for the half life time period in rat blood; type: ADME, organism-based; in short: as §4
[18] = Compound was tested for in vivo bioavailability in monkey; type: ADME, organism-based; settings: simiiformes, read-out: Bioavailabiility; in short: as §1
[19] = Compound was tested for the half life time period in monkey liver S9; type: ADME, subcellular, S9 fraction; settings: simiiformes; in short: as §3
[20] = Compound was tested for in vivo bioavailability in dog; type: ADME, organism-based, Canis lupus familiaris; settings: read-out: Bioavailabiility; in short: as §1
[21] = Compound was tested for the half life time period in monkey blood; type: ADME, tissue-based; settings: simiiformes; in short: as §4
[22] = Compound was tested for the half life time period in dog liver S9; type: ADME, Canis lupus familiaris, S9 fraction; in short: as §3
[23] = Compound was tested for half life time period in hamster blood; type: ADME, organism-based; settings: cricetinae; in short: as §4
[24] = Compound was tested for the half life time period in rat jejunum; type: ADME, organism-based; in short: as §2
[25] = Compound was tested for half life time period in hamster liver S9; type: ADME, S9 fraction; settings: cricetinae; in short: as §3
[26] = Compound was tested for the half life time period in rat liver S9; type: ADME, S9 fraction; in short: as §3

| SMILES | Ki [1] [nM] | half-life [2] [min] | bioavailability [3] [%] | Cmax [4] [ng/mL] | half-life [5] [min] | half-life [6] [min] | half-life [7] [min] | other results |
| --- | --- | --- | --- | --- | --- | --- | --- | --- |
| COc1cc(C(C)C)c2c(c1)S(=O)(=O)N(COC(=O)c1c(Cl)ccc(OCC(=O)O)c1Cl)C2=O | 0.011 | < 15 | – | – | – | – | – | – |
| O=C1c2ccccc2S(=O)(=O)N1CSc1nnnn1-c1ccccc1 | – | < 5 | – | – | – | – | – | – |
| CC(C)c1cc(O)cc2c1C(=O)N(COC(=O)c1c(Cl)ccc(S(=O)(=O)N3CCN(C)CC3)c1Cl)S2(=O)=O | 0.2 | > 1200 | 8 | 220 | 113 | 23 | 40.2 | – |
| COc1cc(C(C)C)c2c(c1)S(=O)(=O)N(COC(=O)c1c(Cl)ccc(OCCN3CCCC3)c1Cl)C2=O | 0.014 | 110 | 46 | 325 | 218 | 432 | 110 | ED50 [8]: 1 mg/kg |
| COc1cc(C(C)C)c2c(c1)S(=O)(=O)N(COC(=O)c1c(Cl)ccc(S(=O)(=O)N(C)CCN(C)C)c1Cl)C2=O | 0.013 | 130 | 14 | 300 | 80 | 74 | 23.9 | – |
| COc1cc(C(C)C)c2c(c1)S(=O)(=O)N(COC(=O)c1c(Cl)ccc(S(=O)(=O)N3CCN(C)CC3)c1Cl)C2=O | 0.011 | 90 | 21 | 390 | 99 | 78 | 28.9 | – |
| CC(C)c1cccc2c1C(=O)N(COC(=O)c1c(Cl)ccc(OCCN3CCOCC3)c1Cl)S2(=O)=O | 0.008 | 20 | – | – | 13 | – | 4.9 | inhibition in vivo at 1 mg/kg [9]: 87% |
| COc1cc(C(C)C)c2c(c1)S(=O)(=O)N(COC(=O)c1c(Cl)ccc(OCCN3CCOCC3)c1Cl)C2=O | 0.013 | 36 | 21 | 1200 | 170 | 137 | 37.3 | half-life [10]: 394 min; half-life [11]: 1.3 min; half-life [12]: 32.3 min; bioavailability [13]: 1%; ED50 [14]: 3 mg/kg; half-life [15]: 90 min; bioavailability [16]: < 3%; half-life [17]: 6 min; bioavailability [18]: < 1%; half-life [19]: 2.9 min; bioavailability [20]: 21%; half-life [21]: 57.2 min; half-life [22]: 30.2 min; half-life [23]: 259 min; half-life [24]: 60.8 min; half-life [25]: < 5 min; half-life [26]: 12.4 min |
